Data on 23 compounds can be found in ChEMBL document CHEMBL1124511, “N-(cyclohexylcarbonyl)-D-phenylalanines and related compounds. A new class of oral hypoglycemic agents. 2” (1989).

A value given as a limit tells only on which side of the number the result lay.

In one assay the test system is Mus musculus. In words: Percent decrease in blood glucose level, after peroral administration of 100 mg/kg of compound in mice; Inactive. Format: functional. Conditions: route oral.
`CC(C)[C@H]1CC[C@@H](C(=O)N[C@H](Cc2ccccc2)C(=O)O)CC1`: the Hypoglycemic activity was <20%. As to `O=C(N[C@H](Cc1ccccc1)C(=O)O)C1CCc2ccccc2C1` (stereo partly drawn), the Hypoglycemic activity is <20%. Regarding `O=C(O)[C@@H](Cc1ccccc1)NC(=O)[C@H]1CC[C@H](c2ccccc2)CC1`, the Hypoglycemic activity is given as <20%. Still for that read-out and setting: next, `O=C(N[C@H](Cc1ccccc1)C(=O)O)C1CC2CCC1C2` (stereo partly drawn): <20%; `CC(C)[C@H]1CC[C@H](C(=O)N[C@@H](Cc2ccccc2)C(N)=O)CC1`: <20%. The same measure, in the same setting: next, `CCCCC[C@H]1CC[C@H](C(=O)N[C@H](Cc2ccccc2)C(=O)O)CC1`: <20%; `O=C(N[C@H](Cc1ccccc1)C(=O)O)C1CCCCCC1`: <20%; `CC(C)[C@H]1CC[C@H](C(=O)NCCc2ccccc2)CC1`: <20%.

The species entered for the next assay is Mus musculus. In words: Hypoglycemic activity causing more than a 20% blood glucose decrease in fasting mice. The class given is functional.
Conditions: not given
In short, it runs like this:
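Male ICR-CD1 mice, 5 weeks old, 18 h fasted, groups of five. Oral dosing as a suspension in 0.5% (carboxymethyl)cellulose–0.14 M NaCl, 1 mL/kg; vehicle control run in parallel. Carotid blood taken at 1 h; glucose by glucose-oxidase-peroxidase. Student's t test (p < 0.05). Value is the lowest dose giving >20% glucose decrease.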
As for `CCCCNC(=O)NS(=O)(=O)c1ccc(C)cc1` [TOLBUTAMIDE], the “Minimum effective hypoglycemic dose” value is 25 mg/kg. Same read-out and setting: next, `CCCC[C@H]1CC[C@H](C(=O)N[C@H](Cc2ccccc2)C(=O)O)CC1`: 25 mg/kg. The same measure, in the same setting: next, `CC(C)[C@H]1CC[C@H](C(=O)N[C@@H](Cc2ccccc2)C(=O)O)CC1` [(S)-NATEGLINIDE]: 100 mg/kg; `O=C(N[C@H](Cc1ccccc1)C(=O)O)C1CCCC1`: 50 mg/kg. In the case of `C[C@H]1CC[C@H](C(=O)N[C@H](Cc2ccccc2)C(=O)O)CC1`, the “Minimum effective hypoglycemic dose” value stood at 25 mg/kg. Same read-out and setting: next, `C=C(C)[C@@H]1CC=C(C(=O)N[C@H](Cc2ccccc2)C(=O)O)CC1`: 25 mg/kg; `CC[C@H]1CC[C@H](C(=O)N[C@H](Cc2ccccc2)C(=O)O)CC1`: 25 mg/kg; `CC(C)[C@H]1CC[C@H](C(=O)N[C@@H](Cc2ccccc2)C(=O)OCc2ccccc2)CC1`: 25 mg/kg. Same read-out and setting: next, `COC(=O)[C@H](Cc1ccccc1)NC(=O)[C@H]1CC[C@H](C(C)C)CC1`: 3.1 mg/kg; `CC(C)c1ccc(C(=O)N[C@H](Cc2ccccc2)C(=O)O)cc1`: 25 mg/kg; `CC(C)(C)[C@H]1CC[C@H](C(=O)N[C@H](Cc2ccccc2)C(=O)O)CC1`: 6.3 mg/kg.

As to `CC(C)N(C(=O)[C@H](Cc1ccccc1)NC(=O)[C@H]1CC[C@H](C(C)C)CC1)C(C)C`, the “Minimum effective hypoglycemic dose” value worked out at 100 mg/kg. On the same count and under the same terms, next, `CCC[C@H]1CC[C@H](C(=O)N[C@H](Cc2ccccc2)C(=O)O)CC1`: 25 mg/kg; `CC(C)[C@H]1CC[C@H](C(=O)N[C@H](Cc2ccccc2)C(=O)O)CC1` [NATEGLINIDE]: 1.6 mg/kg; `O=C(N[C@H](Cc1ccccc1)C(=O)O)C1CCCCC1`: 100 mg/kg.
